This note sets out measurements from ChEMBL document CHEMBL4011622, “The Structure-Activity Relationship of a Tetrahydroisoquinoline Class of N-Methyl-d-Aspartate Receptor Modulators that Potentiates GluN2B-Containing N-Methyl-d-Aspartate Receptors” (J Med Chem, 2017).

Calls of active or inactive are those of the source. The calls are words filed in the database; no cut-off is given here.

The target in data set [1] is T1, Glutamate NMDA receptor; Grin1/Grin2b (Rattus norvegicus, UniProt P35439+Q00960).
The target of data set [2] is Glutamate receptor 1 (Rattus norvegicus) (UniProt P19490). Put plainly: Positive allosteric modulation of recombinant rat GluA1 receptor expressed in xenopus laevis oocyte assessed as potentiation of glutamate-induced current response at 30 uM at holding potential -40mV by two electrode voltage clamp method relative to glutamate. In general terms: Two-electrode voltage clamp holds a large cell at a set potential and records current.
Sequence of Glutamate receptor 1 (Rattus norvegicus) (P19490 whole entry): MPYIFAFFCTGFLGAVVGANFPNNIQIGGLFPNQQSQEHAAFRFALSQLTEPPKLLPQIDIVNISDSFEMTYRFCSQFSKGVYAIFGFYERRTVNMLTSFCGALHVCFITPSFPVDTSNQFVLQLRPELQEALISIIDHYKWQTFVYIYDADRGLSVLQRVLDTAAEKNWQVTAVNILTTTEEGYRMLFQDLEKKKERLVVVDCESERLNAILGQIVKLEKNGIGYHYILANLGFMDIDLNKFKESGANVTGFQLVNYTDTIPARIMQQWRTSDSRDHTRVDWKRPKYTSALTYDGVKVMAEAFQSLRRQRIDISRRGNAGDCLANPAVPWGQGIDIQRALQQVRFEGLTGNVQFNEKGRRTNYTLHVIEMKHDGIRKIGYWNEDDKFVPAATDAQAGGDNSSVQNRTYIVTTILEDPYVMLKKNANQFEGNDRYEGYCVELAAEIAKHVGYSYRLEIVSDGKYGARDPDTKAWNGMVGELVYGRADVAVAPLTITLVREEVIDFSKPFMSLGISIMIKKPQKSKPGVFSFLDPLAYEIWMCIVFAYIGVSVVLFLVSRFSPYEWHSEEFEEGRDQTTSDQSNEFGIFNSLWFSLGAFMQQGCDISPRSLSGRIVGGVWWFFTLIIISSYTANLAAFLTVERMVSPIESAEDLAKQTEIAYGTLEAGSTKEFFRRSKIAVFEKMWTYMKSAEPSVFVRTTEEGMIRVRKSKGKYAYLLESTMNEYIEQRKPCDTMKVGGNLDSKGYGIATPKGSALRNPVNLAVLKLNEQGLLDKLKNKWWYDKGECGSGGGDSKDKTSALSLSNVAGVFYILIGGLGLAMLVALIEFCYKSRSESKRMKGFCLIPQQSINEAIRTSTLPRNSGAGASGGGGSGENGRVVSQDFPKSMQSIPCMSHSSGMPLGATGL

Data set [3] addresses T2, Glutamate NMDA receptor; Grin1/Grin2b (Rattus norvegicus) (UniProt P35439+Q00960). Put plainly: Positive allosteric modulation of recombinant rat GluN1/GluN2B receptor expressed in xenopus laevis oocyte assessed as potentiation of glutamate-induced current response at 30 uM at holding potential -40mV by two electrode voltage clamp method.
In data set [4] the target is T3, Glutamate NMDA receptor; Grin1/Grin2c (Rattus norvegicus) (UniProt P35439+Q00961). Put plainly: Positive allosteric modulation of recombinant rat GluN1/GluN2C receptor expressed in xenopus laevis oocyte assessed as potentiation of glutamate-induced current response at 30 uM at holding potential -40mV by two electrode voltage clamp method. The procedure, abridged: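 Rat GluN1/GluN2C (modified GluN2C) expressed from injected mRNA in Xenopus oocytes; two-electrode voltage clamp at -40 mV, 23°C, recording solution pH 7.4 (90 NaCl, 1.0 KCl, 0.5 BaCl2, 0.005 EDTA, 10 HEPES, mM). Compound coapplied with 100 µM glutamate and 30 µM glycine; final DMSO 0.05-0.5%.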

Data set [5] has as its target T4, Ionotropic glutamate receptor NMDA 1/2D (Rattus norvegicus) (UniProt P35439+Q62645). Put plainly: Positive allosteric modulation of recombinant rat GluN1/GluN2D receptor expressed in xenopus laevis oocyte assessed as potentiation of glycine-induced current response at 30 uM at holding potential -40mV by two electrode voltage clamp method.
In data set [6] the target is T2, Glutamate NMDA receptor; Grin1/Grin2b (Rattus norvegicus). Put plainly: Positive allosteric modulation of recombinant rat GluN1/GluN2B receptor expressed in xenopus laevis oocyte assessed as potentiation of glutamate and glycine-induced current response at 30 uM at holding potential -40mV by two electrode voltage clamp method relative to control. The gist of the method: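 Two-electrode voltage clamp at -40 mV, 23°C, pH 7.4 Ba²⁺ recording solution, on Xenopus oocytes expressing rat NMDA receptors. Currents were evoked by 100 µM glutamate plus 30 µM glycine, with compound co-applied (DMSO 0.05–0.5% final). […] Each compound used at least 4 oocytes from at least 2 frogs.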

Data set [7] has as its target T1, Glutamate NMDA receptor; Grin1/Grin2b. The data set can be described thus: Positive allosteric modulation of recombinant rat GluN1/GluN2B receptor expressed in xenopus laevis oocyte assessed as potentiation of glutamate and glycine-induced current response at holding potential -40mV by two electrode voltage clamp method. The gist of the method: (§1)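 Two-electrode voltage clamp at -40 mV, 23°C, pH 7.4 Ba²⁺ recording solution, on Xenopus oocytes expressing rat NMDA receptors. Currents were evoked by 100 µM glutamate plus 30 µM glycine, with compound co-applied (DMSO 0.05–0.5% final). Each compound used at least 4 oocytes from at least 2 frogs.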

The target in data set [8] is Ionotropic glutamate receptor NMDA 1/2D (Rattus norvegicus, UniProt P35439+Q62645). The data set can be described thus: Positive allosteric modulation of recombinant rat GluN1/GluN2D receptor expressed in xenopus laevis oocyte assessed as potentiation of glutamate and glycine-induced current response at holding potential -40mV by two electrode voltage clamp method. The procedure, abridged:
as §1

The target in data set [9] is T2, Glutamate NMDA receptor; Grin1/Grin2b (Rattus norvegicus). The data set can be described thus: Positive allosteric modulation of recombinant rat GluN1/GluN2B receptor expressed in xenopus laevis oocyte assessed as compound concentration required to show two fold increase in glutamate and glycine-induced current response at holding potential -40mV by two electrode voltage clamp method.

The target in data set [10] is T3, Glutamate NMDA receptor; Grin1/Grin2c (Rattus norvegicus). Put plainly: Positive allosteric modulation of recombinant rat GluN1/GluN2C receptor expressed in xenopus laevis oocyte assessed as compound concentration required to show two fold increase in glutamate and glycine-induced current response at holding potential -40mV by two electrode voltage clamp method.

The target in data set [11] is T4, Ionotropic glutamate receptor NMDA 1/2D (Rattus norvegicus). The data set can be described thus: Positive allosteric modulation of recombinant rat GluN1/GluN2D receptor expressed in xenopus laevis oocyte assessed as compound concentration required to show two fold increase in glutamate and glycine-induced current response at holding potential -40mV by two electrode voltage clamp method.

Data set [12] can be described thus: Cmax in C57Bl/6 mouse plasma at 10 mg/kg, ip after 2 hrs by LC/MS/MS analysis. In kind it is ADME, organism-based. Details: dose 10 mg/kg, route intraperitoneal. The gist of the method: (§2)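 Male/female not stated; 30–35 g C57Bl/6 mice given 10 mg/kg i.p. at 1.25 mg/mL in 5% NMP/20% solutol/75% of 20% hydroxypropyl-β-cyclodextrin. Blood was taken by cardiac puncture into heparin and brains were collected at 0, 15, 30, 60, 120 and 240 min, three mice per time point. Plasma and brain homogenate (1:4 water) were acetonitrile-precipitated and quantified by LC-MS/MS against an 8-point duplicate standard curve.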

In the next data set the test system is Brain. Put plainly: Drug uptake in C57Bl/6 mouse brain at 10 mg/kg, ip after 15 to 30 mins by LC/MS/MS analysis. The conditions noted are these: in vivo, read-out: Drug uptake. In kind it is ADME, organism-based. The gist of the method:
as §2

The nature of data set [13]: Drug uptake in C57Bl/6 mouse brain at 10 mg/kg, ip after 4 hrs by LC/MS/MS analysis. The class given is ADME, organism-based. To be noted: read-out: Drug uptake. The procedure, abridged:
as §2

A short description of data set [14]: Ratio of drug level in C57Bl/6 mouse brain to plasma at 10 mg/kg, ip after 15 mins by LC/MS/MS analysis. The class given is ADME, organism-based. The procedure, abridged:
as §2

Data set [15] is described as follows: Ratio of drug level in C57Bl/6 mouse brain to plasma at 10 mg/kg, ip after 4 hrs by LC/MS/MS analysis. In kind it is ADME, organism-based. The procedure, abridged:
as §2

Another data set relates to Liver. Put plainly: Drug level in human liver microsomes treated with (3-chlorophenyl)(6-isopropoxy-1-((4-methoxyphenoxy)methyl)-3,4-dihydroisoquinolin-2(1H)-yl)methanethione at […] measured at 30 mins by LC/MS/MS analysis. In kind it is ADME, microsome. To be noted: 0.5 h. On the technique in general: Liver microsomes are a subcellular fraction often used to study metabolism.

The test system of a further data set is Mus musculus. Put plainly: Toxicity in C57Bl/6 mouse assessed as behavioral abnormalities at 10 mg/kg, ip. In kind it is organism-based. The conditions noted are these: in vivo. The procedure, abridged: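 C57Bl/6 mice (30–35 g) were dosed at 10 mg/kg i.p. in 5% NMP/20% solutol/75% of 20% hydroxypropyl-β-cyclodextrin and observed for behavioral abnormalities after dosing.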

Data set [16] deals with Glutamate receptor ionotropic, kainate 2 (Rattus norvegicus) (UniProt P42260). The data set can be described thus: Positive allosteric modulation of recombinant rat GluK2 receptor expressed in xenopus laevis oocyte assessed as potentiation of glutamate-induced current response at 30 uM at holding potential -40mV by two electrode voltage clamp method relative to glutamate.
Sequence of Glutamate receptor ionotropic, kainate 2 (Rattus norvegicus) (P42260 whole entry): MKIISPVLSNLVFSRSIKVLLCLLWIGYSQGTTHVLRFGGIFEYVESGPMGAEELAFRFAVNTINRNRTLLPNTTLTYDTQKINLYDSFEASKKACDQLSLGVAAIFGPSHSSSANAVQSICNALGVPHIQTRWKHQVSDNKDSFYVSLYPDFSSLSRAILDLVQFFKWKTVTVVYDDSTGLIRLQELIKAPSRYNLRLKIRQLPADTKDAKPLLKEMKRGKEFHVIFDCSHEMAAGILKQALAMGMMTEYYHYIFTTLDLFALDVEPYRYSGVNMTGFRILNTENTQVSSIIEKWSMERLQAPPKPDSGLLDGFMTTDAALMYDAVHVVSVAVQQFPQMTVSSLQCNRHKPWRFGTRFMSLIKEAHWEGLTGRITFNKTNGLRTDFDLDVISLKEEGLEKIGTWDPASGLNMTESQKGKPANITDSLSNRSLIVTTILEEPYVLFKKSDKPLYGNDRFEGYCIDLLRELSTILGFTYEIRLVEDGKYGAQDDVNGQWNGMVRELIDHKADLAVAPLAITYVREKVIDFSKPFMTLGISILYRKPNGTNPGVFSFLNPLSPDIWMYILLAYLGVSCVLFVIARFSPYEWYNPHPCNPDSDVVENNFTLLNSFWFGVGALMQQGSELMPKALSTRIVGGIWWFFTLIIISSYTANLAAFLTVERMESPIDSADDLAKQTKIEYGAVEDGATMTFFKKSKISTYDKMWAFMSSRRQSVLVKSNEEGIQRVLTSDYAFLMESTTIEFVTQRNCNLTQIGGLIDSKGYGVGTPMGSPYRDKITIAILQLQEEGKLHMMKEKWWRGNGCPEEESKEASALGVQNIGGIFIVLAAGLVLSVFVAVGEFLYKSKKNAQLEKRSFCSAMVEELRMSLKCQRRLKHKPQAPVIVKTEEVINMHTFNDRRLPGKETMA

What is called EC50 is the midpoint of the concentration-response curve. `NCCCNCCCCNCCCN` [SPERMINE] came in with an EC50 in data set [1] of 100 to 200 µM.

One may read the Emax as the greatest response seen or fitted, relative to the assay's reference. Usually Cmax stands for the highest concentration seen after dosing. Regarding `COc1ccc(OCC2c3ccc(OC(C)C)cc3CCN2C(=O)c2cccc(Cl)c2)cc1` (stereo not given), the Activity in data set [2] is 106%; in [6], 195%; in the data set on Mus musculus it was “Non-Toxic”; in [16] it was 96%. Moreover, the result in [3], in data set [4] and in [5] was inactive. Besides, the maximal effect (Emax) in [6] turned out to be 202%. The EC50 was 5.2 µM in data set [7] and 3 µM in data set [8]. Moreover, the CD is 64 µM in [9], 4.6 µM in [10] and 4.9 µM in data set [11]. Moreover, in data set [12], the Cmax worked out at 1700 nM. In the data set with Brain, the concentration is 700 nM. For the same compound, the concentration at 4 h in data set [13] came out at 400 nM. Besides, the figures for the BPR in [14] and in data set [15] were 0.7 and 0.9, respectively. Also, in the data set on Liver, the Drug metabolism result is on record as “Metabolite_Detected”.
